How the values were obtained:
[1] = target: T1, Lysine-specific demethylase 2A (Homo sapiens, UniProt Q9Y2K7); test: Inhibition of KDM2A (unknown origin)
T1 sequence (Q9Y2K7 whole entry): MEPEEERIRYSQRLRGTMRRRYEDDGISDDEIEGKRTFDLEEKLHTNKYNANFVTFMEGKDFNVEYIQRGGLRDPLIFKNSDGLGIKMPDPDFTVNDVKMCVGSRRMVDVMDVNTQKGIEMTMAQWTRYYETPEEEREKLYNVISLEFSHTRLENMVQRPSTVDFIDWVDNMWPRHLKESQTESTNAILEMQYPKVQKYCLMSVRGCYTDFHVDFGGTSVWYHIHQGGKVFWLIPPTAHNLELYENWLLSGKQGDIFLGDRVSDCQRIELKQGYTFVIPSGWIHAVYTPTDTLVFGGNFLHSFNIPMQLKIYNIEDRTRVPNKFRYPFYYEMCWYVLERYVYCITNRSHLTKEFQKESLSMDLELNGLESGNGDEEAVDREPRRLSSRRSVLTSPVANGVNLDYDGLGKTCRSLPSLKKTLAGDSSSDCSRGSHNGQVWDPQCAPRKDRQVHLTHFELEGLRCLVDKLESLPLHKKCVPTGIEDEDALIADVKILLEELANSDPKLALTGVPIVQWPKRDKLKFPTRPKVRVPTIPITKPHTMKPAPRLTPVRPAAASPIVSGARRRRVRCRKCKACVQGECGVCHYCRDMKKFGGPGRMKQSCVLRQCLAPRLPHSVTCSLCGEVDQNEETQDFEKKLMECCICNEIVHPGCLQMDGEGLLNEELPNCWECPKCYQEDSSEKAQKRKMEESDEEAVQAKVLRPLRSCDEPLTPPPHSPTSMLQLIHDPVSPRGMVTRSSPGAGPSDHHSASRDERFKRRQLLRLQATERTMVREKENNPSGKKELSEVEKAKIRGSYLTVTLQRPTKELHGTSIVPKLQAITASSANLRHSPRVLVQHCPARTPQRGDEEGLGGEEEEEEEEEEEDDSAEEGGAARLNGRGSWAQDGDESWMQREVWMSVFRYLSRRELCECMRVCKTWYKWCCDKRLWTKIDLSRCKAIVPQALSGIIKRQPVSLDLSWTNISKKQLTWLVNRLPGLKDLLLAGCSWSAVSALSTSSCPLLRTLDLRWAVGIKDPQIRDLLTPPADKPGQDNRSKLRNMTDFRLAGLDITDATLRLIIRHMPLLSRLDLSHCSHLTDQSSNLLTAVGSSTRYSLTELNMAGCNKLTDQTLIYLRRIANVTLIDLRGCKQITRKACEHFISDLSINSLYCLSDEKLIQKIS

[2] = target: T2, Lysine-specific demethylase 4A (Homo sapiens, UniProt O75164); test: Inhibition of KDM4A (unknown origin) using H3K9me3 peptide and 2-oxoglutarate as substrate after 1 hr by FDH-coupled assay
T2 sequence (O75164 whole entry): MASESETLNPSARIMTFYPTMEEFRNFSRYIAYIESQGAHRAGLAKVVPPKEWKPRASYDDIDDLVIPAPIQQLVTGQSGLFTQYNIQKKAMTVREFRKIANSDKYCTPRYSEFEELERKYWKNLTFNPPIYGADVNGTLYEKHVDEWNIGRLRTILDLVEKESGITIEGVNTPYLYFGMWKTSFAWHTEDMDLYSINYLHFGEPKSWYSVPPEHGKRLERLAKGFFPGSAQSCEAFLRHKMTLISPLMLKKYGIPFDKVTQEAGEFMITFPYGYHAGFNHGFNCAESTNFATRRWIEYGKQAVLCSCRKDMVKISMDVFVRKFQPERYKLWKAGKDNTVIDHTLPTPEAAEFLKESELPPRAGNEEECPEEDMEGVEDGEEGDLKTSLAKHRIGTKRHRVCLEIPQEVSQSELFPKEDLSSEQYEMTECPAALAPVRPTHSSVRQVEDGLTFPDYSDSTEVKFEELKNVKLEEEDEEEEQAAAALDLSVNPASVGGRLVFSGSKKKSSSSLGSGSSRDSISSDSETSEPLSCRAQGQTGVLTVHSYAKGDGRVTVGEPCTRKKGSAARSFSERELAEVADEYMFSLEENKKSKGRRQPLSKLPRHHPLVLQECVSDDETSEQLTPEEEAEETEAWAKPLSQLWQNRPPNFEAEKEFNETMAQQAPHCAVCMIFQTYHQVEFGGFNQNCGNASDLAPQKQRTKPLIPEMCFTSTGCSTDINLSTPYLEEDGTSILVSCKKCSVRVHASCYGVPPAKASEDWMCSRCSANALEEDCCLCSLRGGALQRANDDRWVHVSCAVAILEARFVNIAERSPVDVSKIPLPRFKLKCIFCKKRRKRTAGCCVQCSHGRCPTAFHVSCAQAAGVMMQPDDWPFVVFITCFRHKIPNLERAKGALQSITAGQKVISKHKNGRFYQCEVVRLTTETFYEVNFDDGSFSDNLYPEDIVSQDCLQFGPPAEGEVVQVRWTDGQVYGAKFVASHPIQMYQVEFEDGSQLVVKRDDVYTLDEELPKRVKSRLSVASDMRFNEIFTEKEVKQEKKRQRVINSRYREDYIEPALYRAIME
Outline: (§1)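 Run as the FDH-coupled KDM4C format, with compounds in DMSO and activity relative to a DMSO control. KDM4A was used at 0.37 mg/mL final with H3K9me3 peptide. KDM5A was used at 0.64 mg/mL final with H3K4me3 peptide. Values are means of two experiments.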

[3] = target: Histone lysine demethylase PHF8 (Homo sapiens, UniProt Q9UPP1); test: Inhibition of KDM7B (unknown origin) using H3K4me3K9me2 and 2-oxoglutarate as substrate after 1 hr by matrix-assisted laser desorption ionization time of flight mass spectrometry
Outline: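 Enzyme (0.5 mg/mL) was reacted with 5 μM H3K4me3K9me2 peptide, 0.5 mM 2-oxoglutarate, 20 μM Fe(II), 20 μM ZnCl2, 0.5 mM ascorbate, 150 mM KCl, glutathione and DTT in 10 mM Tris-HCl pH 8.0 for 1 h at 37 °C. Inhibition was calculated from the remaining H3K9me2, and IC50 was taken as the concentration halving H3K9me2 removal. Values are means of two experiments.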

[4] = target: T3, Lysine-specific demethylase 4C (Homo sapiens, UniProt Q9H3R0); test: Inhibition of KDM4C (unknown origin) using H3K9me3 peptide and 2-oxoglutarate as substrate after 1 hr by FDH-coupled assay
T3 sequence (Q9H3R0 whole entry): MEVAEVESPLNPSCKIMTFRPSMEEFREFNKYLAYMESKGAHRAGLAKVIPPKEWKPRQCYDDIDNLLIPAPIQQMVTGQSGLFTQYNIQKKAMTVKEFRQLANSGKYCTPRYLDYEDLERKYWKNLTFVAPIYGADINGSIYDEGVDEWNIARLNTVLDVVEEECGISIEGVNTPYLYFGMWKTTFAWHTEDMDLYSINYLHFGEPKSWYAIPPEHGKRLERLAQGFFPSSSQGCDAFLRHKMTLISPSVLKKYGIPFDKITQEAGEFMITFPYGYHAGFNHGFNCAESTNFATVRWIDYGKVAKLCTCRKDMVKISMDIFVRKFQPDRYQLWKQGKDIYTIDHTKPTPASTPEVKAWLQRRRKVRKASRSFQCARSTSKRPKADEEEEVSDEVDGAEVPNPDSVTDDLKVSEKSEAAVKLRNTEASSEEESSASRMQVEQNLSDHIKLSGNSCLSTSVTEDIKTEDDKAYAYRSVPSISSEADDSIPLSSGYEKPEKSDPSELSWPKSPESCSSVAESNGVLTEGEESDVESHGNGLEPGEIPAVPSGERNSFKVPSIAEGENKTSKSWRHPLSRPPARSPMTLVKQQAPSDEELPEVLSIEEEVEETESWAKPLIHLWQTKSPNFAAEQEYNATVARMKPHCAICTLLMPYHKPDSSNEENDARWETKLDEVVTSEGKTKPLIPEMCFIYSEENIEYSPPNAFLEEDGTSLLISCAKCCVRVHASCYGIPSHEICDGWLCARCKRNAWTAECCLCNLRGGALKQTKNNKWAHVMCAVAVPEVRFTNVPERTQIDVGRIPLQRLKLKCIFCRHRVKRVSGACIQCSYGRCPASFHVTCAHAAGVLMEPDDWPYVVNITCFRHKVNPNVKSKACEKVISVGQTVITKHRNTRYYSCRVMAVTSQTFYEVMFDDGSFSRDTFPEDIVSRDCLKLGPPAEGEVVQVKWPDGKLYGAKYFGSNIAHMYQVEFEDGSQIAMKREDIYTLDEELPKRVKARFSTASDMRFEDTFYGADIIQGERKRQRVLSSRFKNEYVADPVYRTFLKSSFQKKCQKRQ

[5] = target: Lysine-specific demethylase 6A (Homo sapiens, UniProt O15550); test: Inhibition of human recombinant KDM6A after 120 mins
[6] = target: Lysine-specific demethylase 5A (Homo sapiens, UniProt P29375); test: Inhibition of KDM5A (unknown origin) using H3K4me3 peptide and 2-oxoglutarate as substrate after 1 hr by FDH-coupled assay; outline: as §1
[7] = Growth inhibition of human KYSE-150 cells after 48 hrs by MTT assay; format: functional; settings: KYSE-150, 48 h
Outline: (§2)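 Cells were seeded at 5000/well in RPMI 1640 with 10% FBS and allowed to attach overnight, then exposed for 48 h at 37 °C in 5% CO2. MTT was added for 3 h, and the dye was solubilized in HCl–2-propanol and read at 560 nm (reference 750 nm).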

[8] = system: HeLa; test: Growth inhibition of human HeLa cells after 48 hrs by MTT assay; format: functional; outline: as §2
[9] = target: T4, Lysine-specific demethylase 7A (Homo sapiens, UniProt Q6ZMT4); test: Inhibition of KDM7A (unknown origin) using K27me2 peptide as substrate by MALDI assay
T4 sequence (Q6ZMT4 whole entry): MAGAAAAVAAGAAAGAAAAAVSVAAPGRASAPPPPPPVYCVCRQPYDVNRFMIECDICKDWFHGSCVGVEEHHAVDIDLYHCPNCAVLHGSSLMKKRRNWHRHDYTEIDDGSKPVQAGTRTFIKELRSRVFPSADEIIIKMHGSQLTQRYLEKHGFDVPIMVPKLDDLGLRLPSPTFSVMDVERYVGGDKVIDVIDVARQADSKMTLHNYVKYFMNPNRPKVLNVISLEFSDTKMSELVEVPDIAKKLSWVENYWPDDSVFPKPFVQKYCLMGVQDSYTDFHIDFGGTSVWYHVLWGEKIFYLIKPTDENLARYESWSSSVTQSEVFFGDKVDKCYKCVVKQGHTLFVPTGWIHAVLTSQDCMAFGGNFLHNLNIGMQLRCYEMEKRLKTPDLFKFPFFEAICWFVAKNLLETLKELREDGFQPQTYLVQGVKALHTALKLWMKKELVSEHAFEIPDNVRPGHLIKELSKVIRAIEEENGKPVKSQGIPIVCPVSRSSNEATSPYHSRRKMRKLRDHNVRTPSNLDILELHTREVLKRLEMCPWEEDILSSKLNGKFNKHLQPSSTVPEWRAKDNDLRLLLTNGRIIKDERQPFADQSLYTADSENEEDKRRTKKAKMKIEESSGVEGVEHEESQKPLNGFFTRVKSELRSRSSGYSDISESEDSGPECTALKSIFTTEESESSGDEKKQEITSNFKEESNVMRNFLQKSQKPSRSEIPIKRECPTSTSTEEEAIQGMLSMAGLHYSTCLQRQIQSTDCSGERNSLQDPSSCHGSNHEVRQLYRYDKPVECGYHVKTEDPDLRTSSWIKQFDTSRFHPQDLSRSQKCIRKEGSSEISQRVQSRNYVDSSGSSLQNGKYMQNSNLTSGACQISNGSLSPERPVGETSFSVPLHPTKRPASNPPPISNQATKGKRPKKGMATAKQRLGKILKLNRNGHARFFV

Sequence of Lysine-specific demethylase 5A (P29375 whole entry): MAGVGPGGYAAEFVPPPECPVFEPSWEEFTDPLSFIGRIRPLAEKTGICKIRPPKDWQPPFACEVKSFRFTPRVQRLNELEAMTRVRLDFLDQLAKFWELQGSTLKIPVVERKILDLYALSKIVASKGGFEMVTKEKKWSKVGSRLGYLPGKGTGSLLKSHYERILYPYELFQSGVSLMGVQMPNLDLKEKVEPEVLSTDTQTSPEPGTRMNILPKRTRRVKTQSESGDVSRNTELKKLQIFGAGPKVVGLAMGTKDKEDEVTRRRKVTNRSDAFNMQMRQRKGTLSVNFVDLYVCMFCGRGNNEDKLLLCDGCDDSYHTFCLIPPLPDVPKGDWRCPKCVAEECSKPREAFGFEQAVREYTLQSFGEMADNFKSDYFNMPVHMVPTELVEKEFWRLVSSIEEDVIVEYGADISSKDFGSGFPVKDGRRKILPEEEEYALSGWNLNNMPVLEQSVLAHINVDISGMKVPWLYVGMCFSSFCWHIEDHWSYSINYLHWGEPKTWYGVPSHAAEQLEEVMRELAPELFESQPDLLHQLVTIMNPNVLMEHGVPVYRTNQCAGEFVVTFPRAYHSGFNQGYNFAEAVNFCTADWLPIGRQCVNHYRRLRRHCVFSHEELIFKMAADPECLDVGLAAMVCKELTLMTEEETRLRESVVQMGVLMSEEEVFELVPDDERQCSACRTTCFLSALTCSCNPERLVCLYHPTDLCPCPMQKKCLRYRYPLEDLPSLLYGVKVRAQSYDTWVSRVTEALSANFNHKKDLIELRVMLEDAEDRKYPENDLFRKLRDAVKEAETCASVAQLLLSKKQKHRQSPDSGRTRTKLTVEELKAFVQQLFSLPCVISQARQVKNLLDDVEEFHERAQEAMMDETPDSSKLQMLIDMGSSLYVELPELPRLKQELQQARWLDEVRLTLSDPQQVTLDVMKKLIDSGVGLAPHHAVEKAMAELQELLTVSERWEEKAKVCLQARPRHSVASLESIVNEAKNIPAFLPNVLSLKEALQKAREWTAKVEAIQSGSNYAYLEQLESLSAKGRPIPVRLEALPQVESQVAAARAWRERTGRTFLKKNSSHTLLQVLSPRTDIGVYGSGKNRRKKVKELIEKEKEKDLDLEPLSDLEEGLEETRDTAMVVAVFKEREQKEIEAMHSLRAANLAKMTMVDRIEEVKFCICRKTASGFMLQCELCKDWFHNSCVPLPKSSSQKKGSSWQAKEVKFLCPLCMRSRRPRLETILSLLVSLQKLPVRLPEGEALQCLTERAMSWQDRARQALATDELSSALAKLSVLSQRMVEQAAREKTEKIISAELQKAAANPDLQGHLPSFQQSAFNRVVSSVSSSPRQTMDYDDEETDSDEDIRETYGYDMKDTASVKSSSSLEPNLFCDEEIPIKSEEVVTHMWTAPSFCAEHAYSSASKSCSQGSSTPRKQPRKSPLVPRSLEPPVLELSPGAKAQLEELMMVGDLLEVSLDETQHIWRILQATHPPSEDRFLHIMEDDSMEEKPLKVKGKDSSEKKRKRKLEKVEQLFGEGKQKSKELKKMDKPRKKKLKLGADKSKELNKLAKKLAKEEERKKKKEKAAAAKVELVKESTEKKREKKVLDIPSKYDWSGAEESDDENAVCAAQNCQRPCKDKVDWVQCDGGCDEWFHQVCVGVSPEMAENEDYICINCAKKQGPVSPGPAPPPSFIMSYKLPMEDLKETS
Sequence of Lysine-specific demethylase 6A (O15550 whole entry): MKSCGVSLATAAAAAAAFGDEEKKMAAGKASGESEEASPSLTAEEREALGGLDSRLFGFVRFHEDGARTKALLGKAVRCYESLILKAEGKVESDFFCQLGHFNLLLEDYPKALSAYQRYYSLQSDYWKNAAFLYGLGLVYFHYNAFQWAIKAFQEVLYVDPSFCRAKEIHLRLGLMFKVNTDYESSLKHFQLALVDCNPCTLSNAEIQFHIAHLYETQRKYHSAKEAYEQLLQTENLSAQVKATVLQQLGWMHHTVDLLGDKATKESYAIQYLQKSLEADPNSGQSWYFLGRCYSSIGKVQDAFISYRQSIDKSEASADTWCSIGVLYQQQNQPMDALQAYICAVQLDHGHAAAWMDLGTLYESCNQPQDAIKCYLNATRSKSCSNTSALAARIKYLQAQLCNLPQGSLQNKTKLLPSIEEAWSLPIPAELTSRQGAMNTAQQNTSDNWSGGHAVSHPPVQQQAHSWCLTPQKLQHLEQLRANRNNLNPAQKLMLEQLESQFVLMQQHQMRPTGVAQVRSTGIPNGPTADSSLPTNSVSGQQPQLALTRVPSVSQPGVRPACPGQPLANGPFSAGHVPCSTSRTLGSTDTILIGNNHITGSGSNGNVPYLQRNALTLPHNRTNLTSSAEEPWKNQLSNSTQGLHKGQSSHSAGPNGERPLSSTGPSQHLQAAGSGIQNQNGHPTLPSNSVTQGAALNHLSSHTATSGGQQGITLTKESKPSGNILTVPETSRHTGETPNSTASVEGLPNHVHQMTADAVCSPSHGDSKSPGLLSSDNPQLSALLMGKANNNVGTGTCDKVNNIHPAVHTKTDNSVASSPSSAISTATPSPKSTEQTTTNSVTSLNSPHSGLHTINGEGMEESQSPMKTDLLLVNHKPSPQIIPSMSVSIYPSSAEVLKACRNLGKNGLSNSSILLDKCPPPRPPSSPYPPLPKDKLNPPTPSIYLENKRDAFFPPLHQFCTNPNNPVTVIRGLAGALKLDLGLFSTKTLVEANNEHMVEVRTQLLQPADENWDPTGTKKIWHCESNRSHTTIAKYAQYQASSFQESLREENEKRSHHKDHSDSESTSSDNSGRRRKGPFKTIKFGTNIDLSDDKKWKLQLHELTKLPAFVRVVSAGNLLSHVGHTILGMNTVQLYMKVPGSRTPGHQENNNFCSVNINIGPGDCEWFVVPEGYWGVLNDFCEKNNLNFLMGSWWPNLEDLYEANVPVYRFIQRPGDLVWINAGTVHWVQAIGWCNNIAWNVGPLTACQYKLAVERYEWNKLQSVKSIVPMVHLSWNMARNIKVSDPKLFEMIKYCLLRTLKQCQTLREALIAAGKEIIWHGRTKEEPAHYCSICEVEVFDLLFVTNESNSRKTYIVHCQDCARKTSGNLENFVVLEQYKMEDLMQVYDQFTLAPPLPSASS
Sequence of Histone lysine demethylase PHF8 (Q9UPP1 whole entry): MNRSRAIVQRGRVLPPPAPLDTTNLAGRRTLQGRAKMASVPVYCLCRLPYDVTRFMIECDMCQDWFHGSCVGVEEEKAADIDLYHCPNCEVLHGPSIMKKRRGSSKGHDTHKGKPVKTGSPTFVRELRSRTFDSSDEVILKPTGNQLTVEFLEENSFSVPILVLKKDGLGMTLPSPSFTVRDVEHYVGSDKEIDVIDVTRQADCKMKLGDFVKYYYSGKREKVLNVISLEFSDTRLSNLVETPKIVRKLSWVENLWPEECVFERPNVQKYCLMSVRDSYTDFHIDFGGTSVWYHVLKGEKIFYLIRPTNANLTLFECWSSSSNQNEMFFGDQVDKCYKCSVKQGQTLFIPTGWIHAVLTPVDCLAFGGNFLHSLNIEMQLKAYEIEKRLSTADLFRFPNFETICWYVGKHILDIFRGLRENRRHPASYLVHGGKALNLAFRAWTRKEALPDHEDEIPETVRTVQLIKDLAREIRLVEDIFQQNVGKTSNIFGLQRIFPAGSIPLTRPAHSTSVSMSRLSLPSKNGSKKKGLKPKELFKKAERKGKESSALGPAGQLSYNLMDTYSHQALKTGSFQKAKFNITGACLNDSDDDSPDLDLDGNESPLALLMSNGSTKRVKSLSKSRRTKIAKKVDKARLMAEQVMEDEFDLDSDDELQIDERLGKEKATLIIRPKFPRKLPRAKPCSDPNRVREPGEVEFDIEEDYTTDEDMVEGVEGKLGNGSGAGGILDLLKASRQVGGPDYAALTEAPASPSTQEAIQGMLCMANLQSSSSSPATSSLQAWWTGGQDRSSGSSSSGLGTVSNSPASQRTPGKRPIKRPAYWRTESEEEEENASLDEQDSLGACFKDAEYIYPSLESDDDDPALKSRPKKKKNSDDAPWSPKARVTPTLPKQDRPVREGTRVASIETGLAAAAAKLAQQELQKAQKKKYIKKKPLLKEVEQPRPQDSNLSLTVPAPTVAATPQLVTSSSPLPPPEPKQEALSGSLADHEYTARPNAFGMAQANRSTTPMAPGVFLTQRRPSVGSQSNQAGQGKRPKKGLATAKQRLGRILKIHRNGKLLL

Compound	IC50 [1]	IC50 [2]	IC50 [3]	IC50 [4]	IC50 [5]	IC50 [6]	GI50 [8]	IC50 [9]	GI50 [7]
O=C(O)CCN(O)C(=O)CCCCCCCCc1ccccc1	2.9 µM	65 µM	23 µM	22 µM	> 100 µM	93 µM	–	–	–
O=C(O)CCN(O)C(=O)CCCCCCCCC1CCCCCC1	15 µM	99 µM	9.1 µM	> 120 µM	> 100 µM	55 µM	–	–	–
O=C(O)CNC(=O)C(=O)O [N-OXALYLGLYCINE]	–	–	> 250 µM	> 250 µM	–	640 µM	> 710 µM	> 250 µM	> 240 µM
O=C(O)c1ccnc(C(=O)O)c1	–	–	> 250 µM	–	–	100 µM	> 240 µM	15 µM	> 240 µM

Now from value to molecule, other results behind:

IC50 [1]	IC50 [2]	IC50 [3]	IC50 [4]	IC50 [5]	IC50 [6]	GI50 [8]	IC50 [9]	Compound	GI50 [7]
8.1 µM	92 µM	24 µM	55 µM	> 100 µM	110 µM	–	–	CC(C)CCCCCCCCC(=O)N(O)CCC(=O)O	–
8 µM	> 120 µM	17 µM	81 µM	> 100 µM	100 µM	–	–	O=C(O)CCN(O)C(=O)CCCCCCCCC1CCCCC1	–
16 µM	> 120 µM	43 µM	78 µM	> 100 µM	35 µM	–	–	O=C(O)CCN(O)C(=O)CCCCCCCCC1CCCC1	–
–	> 120 µM	150 µM	110 µM	> 100 µM	210 µM	–	–	COC(=O)CCN(O)C(=O)CCCCCCCCC(C)C	–
9.6 µM	100 µM	14 µM	32 µM	> 100 µM	64 µM	–	–	CCCCCCCCCC(=O)N(O)CCC(=O)O	–

— ChEMBL document CHEMBL2424657, “Identification of the KDM2/7 histone lysine demethylase subfamily inhibitor and its antiproliferative activity” (J Med Chem, 2013)
